Consider one molecule from ChEMBL document CHEMBL1142981, “Identification and synthesis of a novel selective partial PPARdelta agonist with full efficacy on lipid metabolism in vitro and in vivo” (J Med Chem, 2007).

Molecules are shown by their SMILES.

Data set [1] has as its system Mus musculus. The experiment in a line: Decrease in triglycerides level in human ApoB100/CETP transgenic mouse at 6 mg/kg, po after 6 weeks relative to control. Type of data set: functional. More on the design: scale not given: the % may be the effect or the level left.
In data set [2] the target is T1, Peroxisome proliferator-activated receptor delta (Mus musculus) (UniProt P35396).
T1 sequence (whole entry): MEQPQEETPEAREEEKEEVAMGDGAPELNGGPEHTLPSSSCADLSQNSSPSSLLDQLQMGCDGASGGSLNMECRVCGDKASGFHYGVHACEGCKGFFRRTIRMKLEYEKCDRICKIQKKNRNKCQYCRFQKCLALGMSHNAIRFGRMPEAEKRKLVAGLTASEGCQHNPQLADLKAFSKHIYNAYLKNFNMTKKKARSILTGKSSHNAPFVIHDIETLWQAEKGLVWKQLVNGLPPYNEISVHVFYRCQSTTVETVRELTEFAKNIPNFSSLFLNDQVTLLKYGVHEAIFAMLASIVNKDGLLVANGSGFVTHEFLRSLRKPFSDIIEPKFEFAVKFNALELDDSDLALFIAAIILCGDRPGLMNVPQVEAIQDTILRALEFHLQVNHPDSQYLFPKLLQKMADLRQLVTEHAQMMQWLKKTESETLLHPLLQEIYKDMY
Put plainly: Agonist activity at mouse PPAR delta expressed in HEK293 cells by PPAR-GAL4 transactivation assay. Type of data set: functional, cell-based.

For data set [3], the system named is Mus musculus. Put plainly: Decrease in LDL level in human ApoB100/CETP transgenic mouse at 6 mg/kg, po after 6 weeks relative to control. More on the design: scale not given: the % may be the effect or the level left. Type of data set: functional.
In data set [4] the test system is Mus musculus. Put plainly: Decrease in total cholesterol level in human ApoB100/CETP transgenic mouse at 6 mg/kg, po after 6 weeks relative to control. Type of data set: functional. Also noted: scale not given: the % may be the effect or the level left.
Data set [5] can be described thus: Half life in Sprague-Dawley rat at 2.13 mg/kg, po. Type of data set: ADME, organism-based. Also noted: dose 2.13 mg/kg, route oral. The note with it: in vivo. Summed up:
(§1)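 Male SD rats dosed once i.v. or p.o. (n = 8 per route), vehicle 5% ethanol, 10% HPCD, phosphate buffer pH 7.5-8.0. One animal sacrificed at each of 5, 15, 30, 60, 90, 120, 240 and 360 min; EDTA plasma analysed by high turbulence LC-MS/MS. Each data point represents one animal.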

For data set [6], the system named is Mus musculus. The experiment in a line: Decrease in glucose level in human ApoB100/CETP transgenic mouse at 6 mg/kg, po after 6 weeks relative to control. In kind it is functional. More on the design: scale not given: the % may be the effect or the level left.
Data set [7] deals with T2, Peroxisome proliferator-activated receptor alpha (Homo sapiens) (UniProt Q07869).
T2 sequence (whole entry): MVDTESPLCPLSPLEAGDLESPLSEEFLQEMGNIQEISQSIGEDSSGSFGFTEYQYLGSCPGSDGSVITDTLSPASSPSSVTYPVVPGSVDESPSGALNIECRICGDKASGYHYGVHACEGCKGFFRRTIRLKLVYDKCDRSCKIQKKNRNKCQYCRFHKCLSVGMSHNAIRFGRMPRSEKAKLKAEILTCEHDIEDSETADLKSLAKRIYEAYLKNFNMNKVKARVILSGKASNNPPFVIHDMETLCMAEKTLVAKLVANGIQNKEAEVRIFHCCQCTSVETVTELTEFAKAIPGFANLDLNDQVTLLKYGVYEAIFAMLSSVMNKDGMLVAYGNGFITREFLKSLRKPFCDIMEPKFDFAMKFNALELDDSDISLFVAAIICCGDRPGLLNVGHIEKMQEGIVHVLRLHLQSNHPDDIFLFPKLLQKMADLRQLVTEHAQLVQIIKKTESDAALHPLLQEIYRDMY
Put plainly: Activity at human liver PPAR alpha expressed in HEK293 cells by GAL4 transactivation assay relative to NNC61-4655. In kind it is cell-based.

For data set [8], the system named is Mus musculus. The experiment in a line: Decrease in total ketone bodies level in human ApoB100/CETP transgenic mouse at 6 mg/kg, po after 6 weeks relative to control. Type of data set: functional. Also noted: scale not given: the % may be the effect or the level left.
Data set [9] in a line: Oral bioavailability in Sprague-Dawley rat at 2.13 mg/kg. In kind it is ADME, organism-based. The settings on record: in vivo. Summed up:
(§2)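 Male SD rats received a single p.o. or i.v. dose (n = 8 per route) in 5% ethanol, 10% HPCD and phosphate buffer, pH 7.5-8.0. At 5, 15, 30, 60, 90, 120, 240 and 360 min one rat was sacrificed per time point. EDTA plasma was assayed by high turbulence LC-MS/MS. Cmax and bioavailability were taken from oral dosing; volume of distribution is at steady state.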

The subject of data set [10] is Mus musculus. Put plainly: Decrease in insulin level in human ApoB100/CETP transgenic mouse at 6 mg/kg, po after 6 weeks by ELISA relative to control. In kind it is functional. More on the design: scale not given: the % may be the effect or the level left. In general terms: In an ELISA, binding on a coated surface is turned into a signal by an enzyme label.
The test system of data set [11] is Mus musculus. The experiment in a line: Decrease in HbA1c level in human ApoB100/CETP transgenic mouse at 6 mg/kg, po after 6 weeks relative to control. In kind it is functional. Also noted: scale not given: the % may be the effect or the level left.
The nature of data set [12]: Clearance in Sprague-Dawley rat at 1.09 mg/kg, iv. In kind it is ADME, organism-based. More on the design: dose 1.09 mg/kg, route intravenous. The settings on record: in vivo. Summed up:
as §1

In data set [13] the test system is L6. Put plainly: Effect on fatty acid oxidation in rat L6 cells. Type of data set: functional, cell-based. The procedure, abridged:
(§3)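 Rat L6 myoblasts differentiated 5 days in 2% serum, then treated 42 h with compound (refreshed at 24 h), followed by 6 h with 0.4 mM palmitate containing [9,10-3H]-palmitic acid on 2% fatty-acid-free BSA. Stopped with 10% TCA; released 3H-H2O collected by overnight equilibration at 50 °C and counted.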

Data set [14] can be described thus: Volume of distribution in Sprague-Dawley rat at 1.09 mg/kg, iv. In kind it is ADME, organism-based. The settings on record: in vivo, read-out: Vss. Also noted: dose 1.09 mg/kg, route intravenous. The procedure, abridged: as §2
For data set [15], the system named is L6. Put plainly: Effect on increase in fatty acid oxidation in rat L6 cells relative to basal. In kind it is functional. Summed up:
as §3

Data set [16] has as its system Mus musculus. Put plainly: Increase in HDL level in human ApoB100/CETP transgenic mouse at 6 mg/kg, po after 6 weeks relative to control. Type of data set: functional.
Data set [17] is described as follows: Plasma Cmax in Sprague-Dawley rat at 2.13 mg/kg, po. In kind it is ADME, organism-based. More on the design: dose 2.13 mg/kg, route oral. The procedure, abridged:
as §2

`Cc1cc(SCc2sc(-c3ccc(C(F)(F)F)cc3)nc2C)ccc1OCC(=O)O` [GW501516]: the Activity amounted to 14% in the data set with Mus musculus [1]; 269% in [2]; 19% in the data set on Mus musculus [3]; 15% with Mus musculus [4]; 4% in the data set with Mus musculus [6]; 49% in the data set with Mus musculus [8]. Moreover, the Activity with Mus musculus [10] came out at 41%; with Mus musculus [11], 13%; with L6 [15], 120%; with Mus musculus [16], 4%. This molecule also registered a half-life in data set [5] of 10.2 h. Besides, the Efficacy in [7] was 68%. Moreover, the bioavailability in data set [9] came to 136%. The same molecule gave a clearance in data set [12] of 7 mL/min/kg. For the same molecule, the EC50 in the data set with L6 [13] worked out at 6 nM. The Vd in [14] was 1 L/kg. The highest level in data set [17] (Cmax) was 454 ng/mL.

What is called half-life is how long it takes for the measured level to halve. For orientation: clearance means the volume of plasma or blood freed of the substance per unit of time. What is called EC50 is the concentration giving half of the maximal effect. As a reminder, the Cmax is the maximum level reached in the sampled fluid or tissue.
